Experimental data from ChEMBL document CHEMBL3813684, “A Prospective Virtual Screening Study: Enriching Hit Rates and Designing Focus Libraries To Find Inhibitors of PI3Kδ and PI3Kγ” (J Med Chem, 2016).

Key:
[1] = target: PI3-kinase p110-delta/p85-alpha (Homo sapiens, UniProt O00329); assay: Inhibition of human full length recombinant His-tagged PIK3CD/PIK3R1 expressed in baculovirus expression system after 60 mins by LanthaScreen Eu binding assay in presence of kinase tracer 314
Procedure, shortened: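 Binding displacement in 50 mM HEPES pH 7.5, 10 mM MgCl2, 1 mM EGTA, 0.01% Brij-35. Enzyme 0.5 nM with Eu-anti-GST antibody 2 nM added to pre-spotted compound, then tracer 314 10 nM (all final). Controls omit enzyme. 60 min at room temperature; TR-FRET read at excitation 320 nm, emission 615/665 nm. Results as pIC50.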

[2] = target: Phosphatidylinositol 4,5-bisphosphate 3-kinase catalytic subunit gamma isoform (Homo sapiens, UniProt P48736); assay: Inhibition of human PI3Kgamma using PIP2 as substrate by HTRF assay in presence of biotin-PIP3
Procedure, shortened: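 HTRF enzyme assay: PI3Kγ added to mix of ATP, MgCl2 and PIP2 substrate (apparent Km 200 µM ATP, 15 µM PIP2). PIP3 product read by displacement of biotin-PIP3 from Eu-anti-GST antibody/GST-GRP1 PH domain/biotin-PIP3/streptavidin-APC complex. Primary screen at 10 µM, hits >2 SD from mean; confirmation in triplicate at 10 µM; dose response as pIC50.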

Sequence of Phosphatidylinositol 4,5-bisphosphate 3-kinase catalytic subunit gamma isoform (P48736 whole entry, the tested form may be a part, canonical isoform): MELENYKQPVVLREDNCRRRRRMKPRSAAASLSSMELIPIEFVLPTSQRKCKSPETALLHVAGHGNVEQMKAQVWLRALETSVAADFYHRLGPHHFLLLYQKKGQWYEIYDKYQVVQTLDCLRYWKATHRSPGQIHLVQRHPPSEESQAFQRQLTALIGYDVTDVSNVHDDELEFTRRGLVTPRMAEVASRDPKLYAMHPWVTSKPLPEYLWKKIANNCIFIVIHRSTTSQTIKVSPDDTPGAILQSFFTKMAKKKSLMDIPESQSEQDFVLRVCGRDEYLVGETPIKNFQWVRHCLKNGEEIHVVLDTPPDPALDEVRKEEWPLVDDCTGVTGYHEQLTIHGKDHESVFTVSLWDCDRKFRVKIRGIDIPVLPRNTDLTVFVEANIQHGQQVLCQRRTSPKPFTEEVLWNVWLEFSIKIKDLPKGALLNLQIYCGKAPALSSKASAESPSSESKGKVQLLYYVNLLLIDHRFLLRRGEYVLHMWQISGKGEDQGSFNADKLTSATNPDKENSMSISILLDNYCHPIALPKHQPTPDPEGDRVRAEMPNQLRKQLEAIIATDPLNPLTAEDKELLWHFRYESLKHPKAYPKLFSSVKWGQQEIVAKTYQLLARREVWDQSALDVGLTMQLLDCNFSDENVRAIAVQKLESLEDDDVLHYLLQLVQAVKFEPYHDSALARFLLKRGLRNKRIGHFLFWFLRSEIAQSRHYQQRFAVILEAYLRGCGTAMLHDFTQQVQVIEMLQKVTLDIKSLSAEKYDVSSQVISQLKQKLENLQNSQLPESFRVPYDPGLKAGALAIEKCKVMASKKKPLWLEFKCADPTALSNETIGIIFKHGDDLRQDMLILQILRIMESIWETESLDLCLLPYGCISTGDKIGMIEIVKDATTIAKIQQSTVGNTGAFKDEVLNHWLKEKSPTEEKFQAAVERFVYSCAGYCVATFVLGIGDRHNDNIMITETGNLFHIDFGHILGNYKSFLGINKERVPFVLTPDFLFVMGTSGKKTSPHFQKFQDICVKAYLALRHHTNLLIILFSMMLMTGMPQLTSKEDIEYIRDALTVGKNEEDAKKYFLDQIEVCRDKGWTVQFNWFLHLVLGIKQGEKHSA
Sequence of PI3-kinase p110-delta/p85-alpha (P27986 whole entry): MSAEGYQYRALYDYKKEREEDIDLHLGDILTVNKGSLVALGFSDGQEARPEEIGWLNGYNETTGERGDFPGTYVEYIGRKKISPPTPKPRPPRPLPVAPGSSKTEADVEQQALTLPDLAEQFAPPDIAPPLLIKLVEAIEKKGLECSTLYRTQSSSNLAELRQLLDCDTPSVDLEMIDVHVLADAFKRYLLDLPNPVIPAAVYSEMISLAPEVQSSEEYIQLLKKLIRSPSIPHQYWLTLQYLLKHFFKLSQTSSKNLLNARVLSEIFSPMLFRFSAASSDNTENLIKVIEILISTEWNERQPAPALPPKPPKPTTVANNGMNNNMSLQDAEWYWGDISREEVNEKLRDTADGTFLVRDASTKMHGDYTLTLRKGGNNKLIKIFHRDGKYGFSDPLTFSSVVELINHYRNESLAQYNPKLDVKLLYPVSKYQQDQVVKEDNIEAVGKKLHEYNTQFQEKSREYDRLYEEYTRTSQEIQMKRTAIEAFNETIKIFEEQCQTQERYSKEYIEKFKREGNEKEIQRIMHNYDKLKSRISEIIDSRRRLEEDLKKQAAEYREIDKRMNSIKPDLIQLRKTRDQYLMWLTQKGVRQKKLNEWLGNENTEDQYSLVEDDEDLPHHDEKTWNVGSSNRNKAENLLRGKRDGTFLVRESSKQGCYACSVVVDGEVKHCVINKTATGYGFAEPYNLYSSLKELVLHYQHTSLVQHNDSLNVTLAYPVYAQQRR
Sequence of PI3-kinase p110-delta/p85-alpha (O00329 whole entry): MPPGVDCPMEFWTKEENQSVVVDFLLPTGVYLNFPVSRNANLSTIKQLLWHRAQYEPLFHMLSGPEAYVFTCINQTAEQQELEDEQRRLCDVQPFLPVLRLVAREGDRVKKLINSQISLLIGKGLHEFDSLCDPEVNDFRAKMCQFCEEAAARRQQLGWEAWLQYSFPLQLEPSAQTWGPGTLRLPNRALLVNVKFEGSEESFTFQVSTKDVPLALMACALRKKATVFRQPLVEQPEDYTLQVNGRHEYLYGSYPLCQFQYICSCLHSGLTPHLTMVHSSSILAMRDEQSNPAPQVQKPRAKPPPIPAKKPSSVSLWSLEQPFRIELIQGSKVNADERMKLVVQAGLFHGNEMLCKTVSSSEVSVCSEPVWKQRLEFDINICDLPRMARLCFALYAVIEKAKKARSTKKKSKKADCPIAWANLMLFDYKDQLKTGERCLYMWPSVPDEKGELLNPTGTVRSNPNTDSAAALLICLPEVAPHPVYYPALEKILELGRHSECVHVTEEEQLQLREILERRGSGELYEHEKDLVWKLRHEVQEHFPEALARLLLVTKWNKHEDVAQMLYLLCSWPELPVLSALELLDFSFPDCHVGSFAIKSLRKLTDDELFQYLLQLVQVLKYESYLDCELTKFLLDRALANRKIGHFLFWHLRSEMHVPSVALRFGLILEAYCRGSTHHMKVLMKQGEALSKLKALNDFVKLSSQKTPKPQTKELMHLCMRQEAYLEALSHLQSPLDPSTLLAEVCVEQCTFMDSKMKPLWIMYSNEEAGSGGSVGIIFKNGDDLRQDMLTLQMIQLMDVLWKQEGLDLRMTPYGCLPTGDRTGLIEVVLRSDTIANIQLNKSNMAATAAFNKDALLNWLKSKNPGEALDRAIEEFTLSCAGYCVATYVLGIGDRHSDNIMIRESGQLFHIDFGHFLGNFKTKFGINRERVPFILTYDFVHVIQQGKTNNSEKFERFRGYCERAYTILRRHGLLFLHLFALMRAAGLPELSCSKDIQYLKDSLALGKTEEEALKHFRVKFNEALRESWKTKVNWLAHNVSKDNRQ

IC50 [1] [µM] | IC50 [2] [µM] | SMILES
6.92 |  | CN(Cc1ccccc1)c1ncnc2ccc(Br)cc12
2.57 |  | Cc1nc2ccc(Cl)cn2c1-c1ccnc(N)n1
0.427 |  | Cn1ccc2cc(-c3cnc4cnc(-c5cccc(C(N)=O)c5)cn34)ccc21
8.51 |  | O=C(C1CC=CCC1)N1CCCC(c2n[nH]c3ncccc23)C1 (stereo unspecified)
 | 2.4 | COc1cc(-c2cnn3ccc(Nc4ccc(C(C)C)cc4)nc23)ccc1O
3.8 |  | c1ccc(CSc2nc(N3CCOCC3)c3sccc3n2)cc1
 | 5.5 | FC(F)(F)c1cc(Nc2nc3ccccc3s2)cc(C(F)(F)F)c1
6.46 |  | c1cncc(CCNc2ccc3ncc(-c4cc5ccccc5s4)n3n2)c1
2.45 |  | NC(=O)c1nc(-c2ccc3ncccc3c2)nc2c1[nH]c(=O)n2CCc1ccccc1
3.16 |  | Clc1ccc2ncnc(NCCCc3ccccc3)c2c1
5.5 |  | Clc1ccc2ncnc(NCCOc3ccccc3)c2c1
0.339 |  | CN1CCC(NCc2ccc(Nc3ncc4cnn([C@H]5C[C@@H]6CC[C@H]5C6)c4n3)cc2)CC1
 | 6.17 | COc1cc(Nc2ccn3ncc(-c4cccc(C(N)=O)c4)c3n2)cc(OC)c1OC
 | 6.92 | COc1cc(-c2cnc3ccc(NCc4ccco4)nn23)ccc1O
8.13 |  | Cc1nn(-c2ccccc2)c2c1-c1nc(N)ncc1CC2
 | 5.75 | COc1cncc(-c2cnn3ccc(NC4CCC(O)CC4)nc23)c1 (stereo unspecified)
